{
  "source": "ChEMBL document CHEMBL4138242",
  "about": "“Synthesis and antibacterial evaluation of novel cationic chalcone derivatives possessing broad spectrum antibacterial activity” (Eur J Med Chem, 2018)",
  "note": "The source made the active and inactive calls. No cut-off for these calls is given here.",
  "data": [
    {"test_system": "Salmonella enterica", "experiment": "Antibacterial activity against Salmonella enterica ATCC 13076 after 16 to 20 hrs by broth microdilution method", "assay_type": "functional", "conditions": "not given", "procedure,_shortened": "(§1)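 Broth microdilution per CLSI. Bacteria grown 4-6 h (about 10⁸ CFU/mL), then diluted to about 10⁶ CFU/mL. Medium: Mueller-Hinton broth, except Luria-Bertani broth for E. coli. Compounds in sterile water, twofold series 256-0.5 µg/mL, mixed 1:1 with inoculum, 37 °C for 16-20 h. MIC is the lowest concentration without visible growth. Duplicate wells; experiment repeated at least twice.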", "units": {"MIC": "µg/mL"}, "values": [
      {"smiles": "CCCCCCCC[N+](C)(C)CC(=O)Nc1ccc(C(=O)/C=C/c2ccc3ccccc3c2)cc1.[Cl-]", "MIC": 8}
    ]},
    {"test_system": "Escherichia coli", "experiment": "Antibacterial activity against drug-resistant NDM1 producing Escherichia coli clinical isolate SM-15-84 after 16 to 20 hrs by broth microdilution method", "assay_type": "functional", "conditions": "not given", "procedure,_shortened": "(§2)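 CLSI broth microdilution in Mueller-Hinton broth. A 4-6 h culture was diluted to about 10⁶ CFU/mL and mixed 1:1 with compound dilutions prepared at 256 to 0.5 µg/mL from aqueous stocks. Plates were incubated at 37 °C for 16-20 h and read visually for MIC. Each concentration was run in duplicate, and the experiment was repeated at least twice. Vancomycin and meropenem were comparators.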", "units": {"MIC": "µg/mL"}, "values": [
      {"smiles": "CCCCCCCC[N+](C)(C)CC(=O)Nc1ccc(C(=O)/C=C/c2ccc3ccccc3c2)cc1.[Cl-]", "MIC": 128}
    ]},
    {"test_system": "Staphylococcus aureus", "experiment": "Antibacterial activity against Staphylococcus aureus ATCC 29213 after 16 to 20 hrs by broth microdilution method", "assay_type": "functional", "conditions": "not given", "procedure,_shortened": "as §1", "units": {"MIC": "µg/mL"}, "values": [
      {"smiles": "CCCCCCCC[N+](C)(C)CC(=O)Nc1ccc(C(=O)/C=C/c2ccc3ccccc3c2)cc1.[Cl-]", "MIC": 2}
    ]},
    {"test_system": "Escherichia coli", "experiment": "Antibacterial activity against drug-resistant NDM1 producing Escherichia coli clinical isolate EA-14-61 after 16 to 20 hrs by broth microdilution method", "assay_type": "functional", "conditions": "not given", "procedure,_shortened": "as §2", "units": {"MIC": "µg/mL"}, "values": [
      {"smiles": "CCCCCCCC[N+](C)(C)CC(=O)Nc1ccc(C(=O)/C=C/c2ccc3ccccc3c2)cc1.[Cl-]", "MIC": 8}
    ]},
    {"test_system": "Escherichia coli", "experiment": "Antibacterial activity against drug-resistant NDM1 producing Escherichia coli clinical isolate Ecl-14-59 after 16 to 20 hrs by broth microdilution method", "assay_type": "functional", "conditions": "not given", "procedure,_shortened": "as §2", "units": {"MIC": "µg/mL"}, "values": [
      {"smiles": "CCCCCCCC[N+](C)(C)CC(=O)Nc1ccc(C(=O)/C=C/c2ccc3ccccc3c2)cc1.[Cl-]", "MIC": 16}
    ]},
    {"test_system": "Staphylococcus aureus", "experiment": "Antibacterial activity against methicillin-resistant Staphylococcus aureus clinical isolate 1-may after 16 to 20 hrs by broth microdilution method", "assay_type": "functional", "conditions": "not given", "procedure,_shortened": "as §2", "units": {"MIC": "µg/mL"}, "values": [
      {"smiles": "CCCCCCCC[N+](C)(C)CC(=O)Nc1ccc(C(=O)/C=C/c2ccc3ccccc3c2)cc1.[Cl-]", "MIC": 2}
    ]},
    {"test_system": "Klebsiella pneumoniae", "experiment": "Antibacterial activity against drug-resistant carbapenemase producing Klebsiella pneumoniae clinical isolate EC-13-23 after 16 to 20 hrs by broth microdilution method", "assay_type": "functional", "conditions": "not given", "procedure,_shortened": "as §2", "units": {"MIC": "µg/mL"}, "values": [
      {"smiles": "CCCCCCCC[N+](C)(C)CC(=O)Nc1ccc(C(=O)/C=C/c2ccc3ccccc3c2)cc1.[Cl-]", "MIC": 8}
    ]},
    {"test_system": "Escherichia coli", "experiment": "Antibacterial activity against drug-resistant NDM1 producing Escherichia coli clinical isolate Ecl-13-62 after 16 to 20 hrs by broth microdilution method", "assay_type": "functional", "conditions": "not given", "procedure,_shortened": "as §2", "units": {"MIC": "µg/mL"}, "values": [
      {"smiles": "CCCCCCCC[N+](C)(C)CC(=O)Nc1ccc(C(=O)/C=C/c2ccc3ccccc3c2)cc1.[Cl-]", "MIC": 8}
    ]},
    {"test_system": "Staphylococcus aureus", "experiment": "Antibacterial activity against methicillin-resistant Staphylococcus aureus clinical isolate 0831010 after 16 to 20 hrs by broth microdilution method", "assay_type": "functional", "conditions": "not given", "procedure,_shortened": "as §2", "units": {"MIC": "µg/mL"}, "values": [
      {"smiles": "CCCCCCCC[N+](C)(C)CC(=O)Nc1ccc(C(=O)/C=C/c2ccc3ccccc3c2)cc1.[Cl-]", "MIC": 1}
    ]},
    {"test_system": "Klebsiella pneumoniae", "experiment": "Antibacterial activity against drug-resistant carbapenemase producing Klebsiella pneumoniae clinical isolate KP-13-45 after 16 to 20 hrs by broth microdilution method", "assay_type": "functional", "conditions": "not given", "procedure,_shortened": "as §2", "units": {"MIC": "µg/mL"}, "values": [
      {"smiles": "CCCCCCCC[N+](C)(C)CC(=O)Nc1ccc(C(=O)/C=C/c2ccc3ccccc3c2)cc1.[Cl-]", "MIC": 16}
    ]},
    {"test_system": "Escherichia coli", "experiment": "Antibacterial activity against drug-resistant NDM1 producing Escherichia coli clinical isolate Ecl-14-56 after 16 to 20 hrs by broth microdilution method", "assay_type": "functional", "conditions": "not given", "procedure,_shortened": "as §2", "units": {"MIC": "µg/mL"}, "values": [
      {"smiles": "CCCCCCCC[N+](C)(C)CC(=O)Nc1ccc(C(=O)/C=C/c2ccc3ccccc3c2)cc1.[Cl-]", "MIC": 8}
    ]},
    {"test_system": "Klebsiella pneumoniae", "experiment": "Antibacterial activity against drug-resistant carbapenemase producing Klebsiella pneumoniae clinical isolate KP-14-4 after 16 to 20 hrs by broth microdilution method", "assay_type": "functional", "conditions": "not given", "procedure,_shortened": "as §2", "units": {"MIC": "µg/mL"}, "values": [
      {"smiles": "CCCCCCCC[N+](C)(C)CC(=O)Nc1ccc(C(=O)/C=C/c2ccc3ccccc3c2)cc1.[Cl-]", "MIC": 32}
    ]},
    {"test_system": "not listed separately", "experiment": "Hemolytic activity in sheep RBC after 1 hr", "assay_type": "ADME, cell-based, Ovis aries, Erythrocyte", "conditions": "sheep red blood cells (erythrocytes)", "procedure,_shortened": "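Sheep red blood cells (150 µL suspension) mixed with 50 µL of compound dilutions (5120-10 µg/mL), 1 h at 37 °C, then centrifuged. Supernatant read at 540 nm. Percent hemolysis calculated relative to RBC-only control (0%) and 0.1% Triton X-100 (100%).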", "units": {"HC50 at 1 h": "µg/mL"}, "values": [
      {"smiles": "CCCCCCCC[N+](C)(C)CC(=O)Nc1ccc(C(=O)/C=C/c2ccc3ccccc3c2)cc1.[Cl-]", "HC50 at 1 h": 374}
    ]},
    {"test_system": "Staphylococcus aureus", "experiment": "Induction of cytoplasmic membrane depolarization in Staphylococcus aureus ATCC 29213 at 10 to 20 ug/ml measured every 2 mins for 12 mins by DiSC35 dye-based fluorescence assay", "assay_type": "functional, organism-based", "conditions": "not given", "procedure,_shortened": "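Mid-log cells (~10⁸ CFU/mL) were suspended in PBS (S. aureus) or HEPES/glucose/KCl with EDTA (E. coli). They were preloaded with DiSC3(5) for 30 min (S. aureus) or 40 min (E. coli), and baseline fluorescence was read for 8 min. Compound was added to 20 µg/mL final, and fluorescence (ex 622/em 670 nm) was read every 2 min for 12 min. Water served as control.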", "values": [
      {"smiles": "CCCCCCCC[N+](C)(C)CC(=O)Nc1ccc(C(=O)/C=C/c2ccc3ccccc3c2)cc1.[Cl-]", "Activity": "Active"}
    ]},
    {"test_system": "Escherichia coli", "experiment": "Antibacterial activity against Escherichia coli ATCC 25922 after 16 to 20 hrs by broth microdilution method", "assay_type": "functional", "conditions": "not given", "procedure,_shortened": "as §1", "units": {"MIC": "µg/mL"}, "values": [
      {"smiles": "CCCCCCCC[N+](C)(C)CC(=O)Nc1ccc(C(=O)/C=C/c2ccc3ccccc3c2)cc1.[Cl-]", "MIC": 8}
    ]},
    {"test_system": "Escherichia coli", "experiment": "Antibacterial activity against drug-resistant NDM1 producing Escherichia coli clinical isolate CF-15-61 after 16 to 20 hrs by broth microdilution method", "assay_type": "functional", "conditions": "not given", "procedure,_shortened": "as §2", "units": {"MIC": "µg/mL"}, "values": [
      {"smiles": "CCCCCCCC[N+](C)(C)CC(=O)Nc1ccc(C(=O)/C=C/c2ccc3ccccc3c2)cc1.[Cl-]", "MIC": 16}
    ]},
    {"test_system": "Klebsiella pneumoniae", "experiment": "Antibacterial activity against drug-resistant carbapenemase producing Klebsiella pneumoniae clinical isolate KP-14-2 after 16 to 20 hrs by broth microdilution method", "assay_type": "functional", "conditions": "not given", "procedure,_shortened": "as §2", "units": {"MIC": "µg/mL"}, "values": [
      {"smiles": "CCCCCCCC[N+](C)(C)CC(=O)Nc1ccc(C(=O)/C=C/c2ccc3ccccc3c2)cc1.[Cl-]", "MIC": "> 128"}
    ]},
    {"test_system": "Klebsiella pneumoniae", "experiment": "Antibacterial activity against drug-resistant carbapenemase producing Klebsiella pneumoniae clinical isolate KP-13-54 after 16 to 20 hrs by broth microdilution method", "assay_type": "functional", "conditions": "not given", "procedure,_shortened": "as §2", "units": {"MIC": "µg/mL"}, "values": [
      {"smiles": "CCCCCCCC[N+](C)(C)CC(=O)Nc1ccc(C(=O)/C=C/c2ccc3ccccc3c2)cc1.[Cl-]", "MIC": 16}
    ]},
    {"test_system": "Staphylococcus aureus", "experiment": "Antibacterial activity against methicillin-resistant Staphylococcus aureus clinical isolate 20130911034sau after 16 to 20 hrs by broth microdilution method", "assay_type": "functional", "conditions": "not given", "procedure,_shortened": "as §2", "units": {"MIC": "µg/mL"}, "values": [
      {"smiles": "CCCCCCCC[N+](C)(C)CC(=O)Nc1ccc(C(=O)/C=C/c2ccc3ccccc3c2)cc1.[Cl-]", "MIC": 1}
    ]},
    {"test_system": "Escherichia coli", "experiment": "Antibacterial activity against drug-resistant NDM1 producing Escherichia coli clinical isolate KP-13-58 after 16 to 20 hrs by broth microdilution method", "assay_type": "functional", "conditions": "not given", "procedure,_shortened": "as §2", "units": {"MIC": "µg/mL"}, "values": [
      {"smiles": "CCCCCCCC[N+](C)(C)CC(=O)Nc1ccc(C(=O)/C=C/c2ccc3ccccc3c2)cc1.[Cl-]", "MIC": 2}
    ]},
    {"test_system": "Escherichia coli", "experiment": "Antibacterial activity against drug-resistant NDM1 producing Escherichia coli clinical isolate EC-14-54 after 16 to 20 hrs by broth microdilution method", "assay_type": "functional", "conditions": "not given", "procedure,_shortened": "as §2", "units": {"MIC": "µg/mL"}, "values": [
      {"smiles": "CCCCCCCC[N+](C)(C)CC(=O)Nc1ccc(C(=O)/C=C/c2ccc3ccccc3c2)cc1.[Cl-]", "MIC": 1}
    ]}
  ]
}
